Assay outcomes from PubChem BioAssay.
Hits are enriched below; roughly 4.5% of the tested compounds scored in any of these assays.
TAAR1 antagonist: human TAAR1 antagonists, primary screen, Fluo-8 calcium fluorescence, CHO RD-HGA16 cells; Trace amine-associated receptor 1 (Homo sapiens), Q96RJ0; antagonist; inhibition, % at 3 µM; 360,000 tested, 1.5% active;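 active = inhibition above a per-plate cutoff, the mean inhibition of test compounds on that plate plus 3 SD, cut at about 49% in these data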;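 note: 0% = DMSO plus EC80 beta-PEA response and 100% = DMSO alone without agonist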
Target sequence (Q96RJ0 whole entry, looked up): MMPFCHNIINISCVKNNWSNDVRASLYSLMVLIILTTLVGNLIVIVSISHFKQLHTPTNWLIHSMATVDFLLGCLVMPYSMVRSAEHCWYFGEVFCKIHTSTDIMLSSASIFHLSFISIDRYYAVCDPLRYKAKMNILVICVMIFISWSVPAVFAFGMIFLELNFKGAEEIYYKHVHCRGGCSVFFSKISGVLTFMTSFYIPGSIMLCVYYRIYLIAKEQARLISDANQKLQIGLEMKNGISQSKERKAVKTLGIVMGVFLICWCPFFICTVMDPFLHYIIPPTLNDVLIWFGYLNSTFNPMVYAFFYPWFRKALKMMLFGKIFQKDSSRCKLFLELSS
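System: RD-HGA16 CHO cells with stable hTAAR1 and Gα16 | Probe or stimulus: EC80 β-phenethylamine stimulus | Dosing: 3 µM, single point | Times: Dye loading 75 min at 37 °C, then 30 min room temperature | Measured by: Fluo-8 calcium-sensitive fluorescence | Read-out basis: % inhibition of agonist calcium response | Replicates: n of 1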
TAAR1 agonist: human TAAR1 agonists, primary screen, Fluo-8 calcium fluorescence, CHO RD-HGA16 cells. Trace amine-associated receptor 1 (Homo sapiens), Q96RJ0. vehicle wells 0%, saturating PEA agonist 100%. activation, % at 3 µM. 360,000 tested, 0.99% active;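 active = activation above the mean activation of all test compounds in the run plus 3 SD, cut at about 38% in these data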
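Test system: RD-HGA16 (CHO) cells co-expressing Gα16 and hTAAR1 | Doses: Single dose, 3 µM | Schedule: 17-24 h seeding, 75 min 37 °C dye, 30 min RT | Evaluation: % activation from peak over basal fluorescence ratio, DMSO-to-PEA scaled | Technique: Kinetic Fluo-8 calcium fluorescence | Benchmarks: Low control DMSO, high control PEA (EC100)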
OX1R antag-1: OX1R (HCRTR1) antagonists, primary screen, fluorescence, CHO/OX1R cells, Fluo-8 calcium, orexin A; Orexin/Hypocretin receptor type 1 (Homo sapiens), O43613; inhibition, % at 5 µM; Fluo-8 calcium fluorescence; 330,000 tested, 0.43% active;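 active = inhibition above its plate's threshold, mean inhibition of all tested compounds on the plate plus 3 SD, cut at about 37% in these data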;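 note: 0% = orexin A challenge wells and 100% = SB-334867-A antagonist wells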
OX1R antag-2: antagonists of human orexin 1 receptor (OX1R). Orexin/Hypocretin receptor type 1 (Homo sapiens), O43613. OX1R-expressing cells, FRET antagonist read-out. inhibition, % at 6.6 µM. 330,000 tested, 1.8% active; in the data active = inhibition mostly above about 38%, no sharp cut-off; inactive = mostly below about 40%;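 note: 0% = agonist challenge alone and 100% = reference antagonist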
CHO parental Ca: ATP-evoked calcium signal inhibitors, parental CHO, primary screen, counter-screen for OX1R antagonist project, cell-based, fluorescence, Fluo-8 calcium dye; parental CHO-K1, ATP-induced calcium, Fluo-8 fluorescence; inhibition, % at 5.6 µM; 330,000 tested, 0.63% active; AID 463079, 2010;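 active = inhibition above that plate's mean sample inhibition plus 3 SD, cut at about 26% in these data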;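 note: 0% = ATP-challenged DMSO wells and 100% = DMSO wells without ATP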
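test system = CHO parental line | reagent = ATP stimulus | measured by = intracellular calcium via Fluo-8 no-wash fluorescent dye | control set = ATP and no-ATP DMSO wells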
GPR7 antag: GPR7 receptor antagonists, primary screen, cell-based, fluorescence, single concentration; GPR7-expressing cells, fluorescence antagonist assay; inhibition, % at 4.4 µM; 290,000 tested, 1.1% active; in the data active = inhibition above about 16%, passing the limit was not always enough;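 note: cells stimulated with the agonist NPW; 0% = agonist with vehicle and 100% = vehicle without agonist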
Target sequence (P48145 whole entry, looked up): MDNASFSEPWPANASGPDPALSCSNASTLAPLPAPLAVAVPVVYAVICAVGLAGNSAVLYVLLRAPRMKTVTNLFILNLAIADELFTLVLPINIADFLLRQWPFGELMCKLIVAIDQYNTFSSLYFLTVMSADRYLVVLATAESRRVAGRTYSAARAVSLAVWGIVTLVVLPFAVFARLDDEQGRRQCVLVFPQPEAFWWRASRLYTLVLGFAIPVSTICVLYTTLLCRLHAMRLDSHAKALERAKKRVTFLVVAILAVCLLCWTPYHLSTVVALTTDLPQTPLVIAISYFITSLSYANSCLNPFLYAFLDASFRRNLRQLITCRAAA
* hit, by the source's call; . = no result given.

SMILES	TAAR1 antagonist	TAAR1 agonist	OX1R antag-1	OX1R antag-2	CHO parental Ca	GPR7 antag
CCc1nc(SCC(=O)c2ccccc2)c2ccccc2n1	18.9	14.8	-53.8	41.0	-46.9	1.4
COc1ccc(N2CCN(C(=O)CSc3nnc(C)c(=O)[nH]3)CC2)cc1	-13.0	4.0	-4.7	-2.2	36.7*	-20.9
NC(=O)[C@@H]1CCCN1C(=O)[C@@H](Cc1ccccc1)NC(=O)[C@H]1O[C@@H](n2ccc(=O)[nH]c2=O)[C@H](O)[C@@H]1O	-23.1	1.5	.	.	.	.
Cc1cc(/C=C2\SC(=S)N(C)C2=O)c(C)n1-c1ccccc1O	43.7	5.8	51.5*	34.0	36.4*	.
Cc1cc(NC(=O)c2cc3cccc([N+](=O)[O-])c3[nH]2)ccc1F	7.2	4.7	6.1	46.0*	4.8	-0.7
COc1ccc(NC(=O)c2ccc(Cl)c(S(=O)(=O)N3CCc4ccccc4C3)c2)cn1	65.6*	26.0	-8.9	17.6	13.9	-1.0
O=C(NC(=S)N1CCN(c2ccc([N+](=O)[O-])cc2)CC1)c1ccc(F)cc1	6.1	3.7	-35.1	55.9*	-12.8	18.8
O=C(COC(=O)c1ccc([N+](=O)[O-])s1)Nc1ccccc1	11.4	2.4	5.7	71.5*	-2.3	-2.5
CCc1ccc(OC)c(S(=O)(=O)Nc2ccc(Cc3ccncc3)cc2)c1	6.8	16.7	-2.6	41.6	48.3*	3.9
O=[N+]([O-])c1cc(S(=O)(=O)N2CCCC2)ccc1NCCCN1CCOCC1	-32.7	5.5	-18.0	50.9*	-9.6	-6.2
O=C(Nc1ccc(Cl)cc1)Nc1nc(-c2ccccc2)cs1	12.4	3.2	12.8	2.5	5.0	-12.1
CC(=O)NC1=C(N(C)C2CCS(=O)(=O)C2)C(=O)c2ccccc2C1=O (stereo not drawn)	-3.5	0.7	-9.5	70.4*	-7.7	-6.4
COc1cccc(OC)c1C(=O)Nc1cccc2c1CCCC2	-1.8	1.3	-8.6	73.4*	-2.7	5.5
C=CCn1c(C(C)NC(=O)CCC)nc2ccccc21 (stereo not drawn)	-15.9	7.0	-1.4	10.0	4.4	19.8*
CCN=C1SC(C(=O)Nc2ccc(OC)cc2)CC(=O)N1CC (stereo not drawn)	54.6*	24.5	8.9	17.6	-3.0	-15.9
O=[N+]([O-])c1ccc(-c2nnc(-c3ccccc3)c(NCCCO)n2)cc1	-12.7	0.3	-2.9	38.4*	1.1	-11.3
CCO[C@H]1OC(C(=O)NCc2ccccc2)=C[C@@H](c2cn(C(C)=O)c3ccccc23)[C@@H]1CCCO	17.7	44.6*	-14.6	18.4	-3.8	11.4
CCn1c(SCc2nc3scc(-c4ccccc4)c3c(=O)[nH]2)nnc1-c1cccs1	14.4	2.4	-6.4	56.1*	-43.2	-1.8
Cc1cccc(NC(=O)C2C3C=CC4(O3)C2C(=O)N(CCCN2CCCC2)C4C(=O)NC2CCCC(C)C2C)c1 (stereo not drawn)	13.4	-4.6	-32.8	9.8	-20.3	0.9
CCN(CCn1cccn1)C(=O)c1cc(COc2cc(C)ccc2C)on1	-18.2	2.1	.	.	.	-2.6
COc1ccc(OC)c(S(=O)(=O)N2CCC(C(=O)Nc3cccc(C(F)(F)F)c3)CC2)c1	52.7*	15.8	12.9	36.8	0.1	-8.7
CCN(CC)S(=O)(=O)c1cccc(NC(=O)c2ccc(SC)cc2OC)c1	51.6*	5.1	0.6	33.4	-7.3	-7.3
CSc1nnc(-c2cc(Br)ccc2N=Cc2c(C)[nH]n(-c3ccccc3)c2=O)c(=O)[nH]1	-14.3	3.8	-21.0	48.2*	4.5	-8.0
CC1(C(=O)NCCOc2ccccc2Cl)CC1(Cl)Cl (stereo not drawn)	-26.0	-0.4	-4.0	2.5	-0.3	-0.1
CCC(=O)N1CCC2(CC1)Oc1ccc(Cl)cc1C(=O)C21CC(c2ccccc2)=NO1 (stereo not drawn)	53.9*	24.9	-4.5	29.3	-6.1	.
SMILES	TAAR1 antagonist	TAAR1 agonist	OX1R antag-1	OX1R antag-2	CHO parental Ca	GPR7 antag
c1ccc(Nc2nnc(-c3ccc4c(c3)OCO4)o2)cc1	-25.7	0.8	.	.	.	.
COc1ccc(N2CC(C(=O)N(CC(C)C)c3c(N)n(Cc4ccccc4)c(=O)[nH]c3=O)CC2=O)c(OC)c1 (stereo not drawn)	4.0	-0.8	-20.3	9.1	-13.9	.
Cc1ccc(CCC(=O)Nc2ccc(C#N)cc2)o1	-13.3	0.7	-10.8	10.9	-2.5	12.8
COc1ccc(CN(C)C[C@H]2OCc3cnnn3CCCC(=O)N([C@H](C)CO)C[C@@H]2C)cc1	-4.2	1.8	.	.	.	.
O=C(CSc1nc(Cc2ccccc2)nc2ccccc12)c1ccc2c(c1)OCCO2	8.0	5.2	-21.7	41.4*	-0.1	-1.2
CCCCNC(=O)C1(C)CCC(=O)N1CCOC (stereo not drawn)	-23.4	1.5	.	.	.	.
CC(C)[C@H](NC(=O)CC1CCCC1)C(=O)N1CCC[C@H]1C(=O)NCc1ccccc1	-42.9	0.5	.	.	.	.
O=C1[C@H]2[C@@H](c3ccc(C(F)(F)F)cc3)N[C@]3(CCCN(Cc4ccc(C(F)(F)F)cc4)C3=O)[C@H]2C(=O)N1Cc1ccccc1	-17.7	2.8	.	.	.	.
C[C@H]1CN([C@@H](C)CO)C(=O)c2cc(-c3cccc(F)c3)cnc2O[C@H]1CN(C)C(=O)c1cnccn1	-25.1	4.0	.	.	.	.
CN(C(=O)c1cccc(S(=O)(=O)N2CCCC2)c1)C1CCCCC1	-5.4	7.1	-6.2	9.8	-5.0	.
COc1ccccc1NS(=O)(=O)c1cccc(NC(=O)Nc2cccc(Cl)c2)c1	78.9*	20.3	28.5	46.5	30.5*	4.8
O=C(Nc1cccnc1)c1ccc2c(c1)C(=O)N(CC1CCCO1)C2=O (stereo not drawn)	-18.3	10.3	-5.1	73.3*	-5.9	-7.2
CN(C)C(CNc1ncnc2ccccc12)c1c(F)cccc1Cl (stereo not drawn)	2.9	0.5	-2.9	43.5	-5.1	-8.6
COc1ccc(NC(=O)C2CCCCN2S(=O)(=O)c2ccccc2)cc1S(=O)(=O)N1CCOCC1 (stereo not drawn)	58.2*	20.7	.	.	.	.
COC(=O)c1sc(NC(=O)COc2cccc(C)c2)nc1C	-3.2	-0.6	-13.4	69.2*	-6.4	12.7
O=C(c1ccc([N+](=O)[O-])s1)N1CCN(c2ncccn2)CC1	2.2	0.2	.	.	.	.
COc1ccc(-n2cnc3ccccc3c2=O)c([N+](=O)[O-])c1	-15.5	6.5	.	.	.	-18.7
S=C1Cc2ccccc2N1	3.1	42.6*	.	.	.	-11.1
OC(CNC1CCCc2ccccc21)COc1c(Cl)cccc1Cl (stereo not drawn)	9.6	69.0*	-37.0	19.9	-18.4	3.4
